# Experiments:
# [1] = Peptide helicity by CD spectroscopy; assay type: physicochemical
# Outline: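 Test peptides at 100 μM in 5 mM sodium phosphate, pH 7.4, equilibrated at 10, 15, 20, 25 and 30 °C. Spectra recorded from 180 to 260 nm: 0.1 nm step, 50 nm/s, five accumulations, 1 s response, 5 nm bandwidth, 0.1 cm path. α-Helical content calculated from previously reported equations. Triplicate analyses per peptide.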
# m^7GDP-bound eIF4E = m^7GDP-bound eIF4E (Homo sapiens, UniProt P06730); experiment: SPR binding kinetics of peptides to immobilized eIF4E
# [2] = SPR, 25 °C, 1.0 M versus 225 mM salt
# m^7GDP-bound eIF4E, sequence (P06730 whole entry): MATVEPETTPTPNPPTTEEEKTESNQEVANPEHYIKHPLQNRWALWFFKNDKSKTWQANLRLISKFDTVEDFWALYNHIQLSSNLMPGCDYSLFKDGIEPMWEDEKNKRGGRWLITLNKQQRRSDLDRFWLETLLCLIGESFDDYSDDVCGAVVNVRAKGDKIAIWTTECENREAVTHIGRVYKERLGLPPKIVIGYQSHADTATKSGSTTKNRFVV
molecule,measurement,setting,value
CC[C@H](C)[C@H](NC(=O)[C@H](CCCNC(=N)N)NC(=O)[C@@H](NC(=O)CNC(C)=O)[C@@H](C)O)C(=O)N[C@H](C(=O)N[C@@H](Cc1ccc(O)cc1)C(=O)N[C@@H](CC(=O)O)C(=O)N[C@@H](CCCNC(=N)N)C(=O)N[C@@H](CCCCN)C(=O)N[C@@H](Cc1ccccc1)C(=O)N[C@@H](CC(C)C)C(=O)N[C@@H](CCSC)C(=O)N[C@@H](CCC(=O)O)C(=O)N[C@@H](CS)C(=O)N[C@@H](CCCNC(=N)N)C(=O)N[C@@H](CC(N)=O)C(N)=O)[C@@H](C)CC [4E-BP1],helicity over the temperatures tested,"[1]; 100 μM, 10 to 30 °C",15–19%
same,helicity in the presence of TFE,"[1]; 5 mM sodium phosphate buffer pH 7.4, 25 °C, 100 μM peptide, with 2,2,2-trifluoroethanol",37%
CC(=O)N[C@@H](CCCCN)C(=O)N[C@@H](CCCCN)C(=O)N[C@@H](CCCNC(=N)N)C(=O)N[C@@H](Cc1ccc(O)cc1)C(=O)N[C@@H](CC(=O)O)C(=O)N[C@@H](CCCNC(=N)N)C(=O)N[C@@H](CCC(=O)O)C(=O)N[C@@H](Cc1ccccc1)C(=O)N[C@@H](CC(C)C)C(=O)N[C@@H](CC(C)C)C(=O)NCC(=O)N[C@@H](Cc1ccccc1)C(=O)N[C@@H](CCC(N)=O)C(=O)N[C@@H](Cc1ccccc1)C(N)=O [eIF4G],kd with increasing salt concentration,"m^7GDP-bound eIF4E; SPR, 25 °C, running buffer salt 225 to 1000 mM",0.046 to 0.27 s⁻¹
same,kinetic advantage (ka) of eIF4G peptide over both 4E-BP1 peptides,"m^7GDP-bound eIF4E; SPR, at most temperatures, particularly the higher ones",~ 2 fold
Ac-KKRYSREQLLGL-NH2 [Linear sTIP-04],fold decrease in Kd with increasing salt concentration,m^7GDP-bound eIF4E; [2],4 fold
same,fold decrease in kd with increasing salt concentration,m^7GDP-bound eIF4E; [2],48 fold
same,kon,"m^7GDP-bound eIF4E; pH 7.5, read-out: association rate ka",2e+06 ± 100000 M⁻¹ s⁻¹
same,koff,"m^7GDP-bound eIF4E; pH 7.5, read-out: dissociation rate kd",0.123 ± 0.014 s⁻¹

# From paper PMC6679956 (Journal of medicinal chemistry, 2019)
